ChEMBL document CHEMBL4834477, “Synthesis and biological evaluation of novel purinyl quinazolinone derivatives as PI3Kδ-specific inhibitors for the treatment of hematologic malignancies” (Bioorg Med Chem, 2021)
The source made the active and inactive calls. The calls are words filed in the database; no cut-off is given here.

Key:
[1] = test system: SU-DHL-5; test: Antiproliferative activity against human SU-DHL-5 cells assessed as cell viability at 10 uM by CellTiter-Glo luminescent cell viability assay (reference value: 100%); assay type: functional; conditions: read-out: Activity
[2] = test system: MOLT-4; test: Antiproliferative activity against human MOLT-4 cells assessed as cell viability at 20 uM by CellTiter-Glo luminescent cell viability assay (reference value: 100%); assay type: functional; conditions: read-out: Activity
[3] = molecular target: T1, Phosphatidylinositol 4,5-bisphosphate 3-kinase catalytic subunit delta isoform (Homo sapiens) (UniProt O00329); test: Inhibition of PI3Kdelta in human SU-DHL-5 cells assessed as inhibition of AKT phosphorylation at Ser473 residue at 1 to 5 uM measured after 3 hrs by western blot assay; assay type: cell-based; conditions: dose 1-5 µM
T1 sequence (whole entry): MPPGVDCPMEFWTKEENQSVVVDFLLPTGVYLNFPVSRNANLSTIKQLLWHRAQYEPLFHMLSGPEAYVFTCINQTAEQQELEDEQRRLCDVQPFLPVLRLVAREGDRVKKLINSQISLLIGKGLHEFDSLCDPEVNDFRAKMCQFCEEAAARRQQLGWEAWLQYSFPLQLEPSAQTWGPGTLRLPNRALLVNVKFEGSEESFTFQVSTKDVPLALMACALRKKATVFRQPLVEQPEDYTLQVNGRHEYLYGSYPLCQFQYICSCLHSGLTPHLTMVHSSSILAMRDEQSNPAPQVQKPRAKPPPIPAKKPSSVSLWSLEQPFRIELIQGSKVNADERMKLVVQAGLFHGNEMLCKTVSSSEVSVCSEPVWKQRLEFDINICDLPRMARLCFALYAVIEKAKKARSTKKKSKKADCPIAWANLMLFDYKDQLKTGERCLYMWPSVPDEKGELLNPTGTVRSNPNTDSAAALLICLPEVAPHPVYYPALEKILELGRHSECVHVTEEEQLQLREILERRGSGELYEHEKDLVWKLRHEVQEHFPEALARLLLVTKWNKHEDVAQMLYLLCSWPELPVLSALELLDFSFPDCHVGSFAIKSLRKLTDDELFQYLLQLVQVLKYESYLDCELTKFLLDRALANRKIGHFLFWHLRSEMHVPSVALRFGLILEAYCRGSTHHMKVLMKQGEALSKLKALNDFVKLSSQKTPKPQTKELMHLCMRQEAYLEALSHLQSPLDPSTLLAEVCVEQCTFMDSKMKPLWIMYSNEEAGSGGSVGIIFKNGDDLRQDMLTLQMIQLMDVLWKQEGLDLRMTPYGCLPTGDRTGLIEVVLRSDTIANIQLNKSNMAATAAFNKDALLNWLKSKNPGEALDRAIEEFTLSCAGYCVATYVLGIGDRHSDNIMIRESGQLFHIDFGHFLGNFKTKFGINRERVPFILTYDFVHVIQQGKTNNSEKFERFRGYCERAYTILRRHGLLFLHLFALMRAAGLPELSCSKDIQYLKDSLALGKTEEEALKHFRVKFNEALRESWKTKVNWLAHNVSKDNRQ
Summary of the method: (§1)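 Treatment lasted 3 h: SUDHL-5 at 1 μM, MOLT-4 at 5 μM. Cells washed twice in cold PBS and lysed. Proteins resolved on 10–12% SDS-PAGE and blotted to PVDF. Probed for p-AKT S473, p-AKT T308, p-S6 and p-4E-BP1, with β-actin as loading control.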

[4] = molecular target: T1, Phosphatidylinositol 4,5-bisphosphate 3-kinase catalytic subunit delta isoform (Homo sapiens); test: Inhibition of PI3Kdelta in human MOLT-4 cells assessed as inhibition of AKT phosphorylation at Ser473 residue at 1 to 5 uM measured after 3 hrs by western blot assay; assay type: cell-based; conditions: dose 1-5 µM; summary of the method: as §1
[5] = molecular target: T1, Phosphatidylinositol 4,5-bisphosphate 3-kinase catalytic subunit delta isoform (Homo sapiens); test: Inhibition of PI3Kdelta in human SU-DHL-5 cells assessed as inhibition of S6 phosphorylation at 1 to 5 uM measured after 3 hrs by western blot assay; assay type: cell-based; conditions: dose 1-5 µM; summary of the method: as §1
[6] = molecular target: T1, Phosphatidylinositol 4,5-bisphosphate 3-kinase catalytic subunit delta isoform (Homo sapiens); test: Inhibition of PI3Kdelta in human MOLT-4 cells assessed as inhibition of S6 phosphorylation at 1 to 5 uM measured after 3 hrs by western blot assay; assay type: cell-based; conditions: dose 1-5 µM; summary of the method: as §1
[7] = molecular target: T1, Phosphatidylinositol 4,5-bisphosphate 3-kinase catalytic subunit delta isoform (Homo sapiens); test: Inhibition of PI3Kdelta in human SU-DHL-5 cells assessed as inhibition of 4EBP1 phosphorylation at 1 to 5 uM measured after 3 hrs by western blot assay; assay type: cell-based; conditions: dose 1-5 µM; summary of the method: as §1
[8] = molecular target: T1, Phosphatidylinositol 4,5-bisphosphate 3-kinase catalytic subunit delta isoform (Homo sapiens); test: Inhibition of PI3Kdelta in human MOLT-4 cells assessed as inhibition of 4EBP1 phosphorylation at 1 to 5 uM measured after 3 hrs by western blot assay; assay type: cell-based; conditions: dose 1-5 µM; summary of the method: as §1
[9] = test system: SU-DHL10; test: Induction of apoptosis in human SU-DHL-10 cells assessed as late apoptotic cells at 20 uM measured after 24 hrs by AnnexinV-FITC/PI staining based flowcytometry method (reference value: 3.48%); assay type: functional
Summary of the method: (§2)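 Cells exposed to 20 μM compound for 24 h, washed with cold PBS, and stained with Annexin V-FITC and propidium iodide for 15 min at room temperature. Viable, early apoptotic, late apoptotic and necrotic populations quantified by flow cytometry.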

[10] = test system: MOLT-4; test: Induction of apoptosis in human MOLT-4 cells assessed as viable cells at 20 uM measured after 24 hrs by AnnexinV-FITC/PI staining based flowcytometry method (reference value: 95.3%); assay type: functional; conditions: read-out: Activity; summary of the method: as §2
[11] = test system: MOLT-4; test: Induction of apoptosis in human MOLT-4 cells assessed as early apoptotic cells at 20 uM measured after 24 hrs by AnnexinV-FITC/PI staining based flowcytometry method (reference value: 2.04%); assay type: functional; summary of the method: as §2
[12] = test system: MOLT-4; test: Induction of apoptosis in human MOLT-4 cells assessed as late apoptotic cells at 20 uM measured after 24 hrs by AnnexinV-FITC/PI staining based flowcytometry method (reference value: 2.17%); assay type: functional; summary of the method: as §2
[13] = AUC (last) in Sprague-Dawley rat at 3 mg/kg, po measured for 24 hrs by LC-MS/MS analysis; assay type: ADME, organism-based; parameters: route oral, time 24 hrs, dose 3 mg/kg; conditions: in vivo
Summary of the method: (§3)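 Sprague-Dawley rats dosed orally at 1 or 3 mg/kg, three animals per group. Blood sampled at 0.25, 0.5, 1, 2, 4, 8 and 24 h post-dose. Plasma separated by centrifugation, extracted and quantified by LC-MS/MS. PK parameters (Cmax, AUClast, Tmax, t1/2) derived by non-compartmental software.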

[14] = Cmax in Sprague-Dawley rat at 3 mg/kg, po measured for 24 hrs by LC-MS/MS analysis; assay type: ADME, organism-based; parameters: route oral, time 24 hrs, dose 3 mg/kg; conditions: in vivo; summary of the method: as §3
[15] = Tmax in Sprague-Dawley rat at 3 mg/kg, po measured for 24 hrs by LC-MS/MS analysis; assay type: ADME, organism-based; conditions: in vivo; summary of the method: as §3
[16] = Cytotoxicity against human MRC5 cells assessed as inhibition of cell viability at 20 uM measured after 48 hrs by MTT assay; assay type: cell-based; conditions: read-out: INH
Summary of the method: (§4)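 MTT assay in MRC-5 cells seeded at 2×10^6 cells/mL. Compound given in 1% FBS EMEM for 48 h at 37 °C in CO2. MTT solution then added for 3 h at 37 °C. Medium removed and formazan dissolved in DMSO.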

[17] = test system: MRC5; test: Cytotoxicity against human MRC5 cells assessed as inhibition of cell viability measured after 48 hrs by MTT assay; assay type: cell-based; conditions: MRC5, 48 h; summary of the method: as §4
[18] = molecular target: T1, Phosphatidylinositol 4,5-bisphosphate 3-kinase catalytic subunit delta isoform (Homo sapiens); test: Inhibition of PI3Kdelta in human SU-DHL-5 cells assessed as inhibition of AKT phosphorylation at Thr308 residue at 1 to 5 uM measured after 3 hrs by western blot assay; assay type: cell-based; conditions: dose 1-5 µM; summary of the method: as §1
[19] = molecular target: T1, Phosphatidylinositol 4,5-bisphosphate 3-kinase catalytic subunit delta isoform (Homo sapiens); test: Inhibition of PI3Kdelta in human MOLT-4 cells assessed as inhibition of AKT phosphorylation at Thr308 residue at 1 to 5 uM measured after 3 hrs by western blot assay; assay type: cell-based; conditions: dose 1-5 µM; summary of the method: as §1

| Compound | viability at 10 µM [1] [%] | viability at 20 µM [2] [%] | inhibition [3] | inhibition [4] | inhibition [5] | inhibition [6] | inhibition [7] | inhibition [8] | Activity [9] [%] | viability at 20 µM [10] [%] | Activity [11] [%] | Activity [12] [%] | AUC(0-t) at 24 h [13] [ng·h/mL] | Cmax [14] [ng/mL] | Tmax [15] [min] | cytotoxicity at 48 h, 20 µM [16] [%] | IC50 [17] [µM] | inhibition [18] | inhibition [19] |
| --- | --- | --- | --- | --- | --- | --- | --- | --- | --- | --- | --- | --- | --- | --- | --- | --- | --- | --- | --- |
| Cc1cccc2nc([C@@H](Nc3ncnc4nc[nH]c34)C3CC3)n(-c3ccccc3)c(=O)c12 | 20.2 | 14.6 | Active | Active | Active | Active | Active | Active | 45.9 | 41 | 13.4 | 42.3 | 37.2 | 11.1 | 30 | 23.1 | 49.1 | Active | Active |
| O=c1c2c(F)cccc2nc([C@@H](Nc2ncnc3nc[nH]c23)C2CC2)n1-c1ccccc1 | 34.8 | 63.1 | Active | Active | Active | Active | Active | Active | 24.2 | 49.5 | 17.8 | 30.3 | 255 | 41.9 | 60 | 3.93 | > 100 | Active | Active |
